# Sampled rows, rich in hits. Any-hit rate of the full collection: about 6.4%.
# Lung fibro prol: antiproliferative effect on LL 47 fibroblasts – human, LL 47 cells, CellTiter-Glo luminescence, primary screen | LL 47 human lung fibroblast viability, ATP luminescence; stronger effect = lower value | viability, % at 10 µM | 85,000 tested, 1.1% active | AID 719, 2007;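 active = viability at or below 50% in the single dose screen; inactive = viability above 50%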;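 also: compound exposure lasted 72 h before the ATP readout; 100% = median luminescence of untreated cell-only wells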
#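 Assay system: human lung fibroblast line LL 47, low passage. Input: 1,150 fibroblasts seeded per well. Times: overnight cell rest, 72 h compound treatment at 37 °C. Evaluation: % viability of median cell-only signal. Technique: luminescent ATP detection, CellTiter-Glo. Control set: cell-only wells, no compound.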
# tolC growth inh: growth inhibitors of E. coli tolC mutant, primary screen, strain BW25113 ΔtolC::kan, 384-well; OD615; growth inhibition, % at 10 µM (by protocol); 65,000 tested, 2.2% active; AID 573, 2007;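 active = growth inhibition at or above a cutoff equal to the mean over every tested compound plus 3 SD, cut at about 60% in these data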;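 also: growth measured after 20 h incubation at 37 °C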
#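 Test system: tolC-deleted E. coli BW25113; medium: LB with kanamycin 50 µg/mL; compound: single-point testing at 10 µM; incubation: 20 h compound exposure of bacteria at 37 °C; signal: OD at 615 nm; evaluation: growth inhibition in percent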
# Jurkat tox 60K: cytotoxicity toward Jurkat T cells, primary screen, cytotoxicity control, cell-based, Jurkat E6.1, 60K MLSMR library | Jurkat E6.1 viability, ATP luminescence, 48 h | 56,000 tested, 1.2% active | AID 463, 2006 | inhibition, % at 4 µM;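 active = inhibition above the mean inhibition of all tested compounds plus 3 SD, cut at about 28% in these data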
# E coli WT exp: growth inhibitors of wild-type E. coli, primary screen, strain BW25113, expanded library, OD600; OD600 absorbance; growth inhibition, % at 100 µM; 98,000 tested, 0.15% active; AID 710, 2007;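 active = growth inhibition above about 50% at one test dose, limit read from the data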;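 also: growth measured after 20 h incubation at 37 °C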
# H69AR inhibit: proliferation blockers of H69AR lung cancer cells, primary screen, cell-based, human, 86K library; H69AR lung tumor viability, ATP luminescence, 72 h; stronger effect = lower value; viability, % at 10 µM; 85,000 tested, 6% active;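 active = viability at or below 40%; inactive = viability above 40%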;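 also: multidrug resistant small cell line overexpressing MRP-1 efflux transporter; 100% = mean luminescence of untreated control wells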
# HUVEC inhibit: inhibitors of HUVEC proliferation, primary screen, cell-based, 384-well; CellTiter-Glo luminescence, 72 h; stronger effect = lower value; viability, % at 10 µM (by protocol); 86,000 tested, 1.1% active;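 active = viability at or below 30%; inactive = viability above 30%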;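 also: 100% = median luminescence of DMSO-only cell control wells on each plate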
# * = called active by the depositor; . = not tested or not shown.
SMILES,Lung fibro prol,tolC growth inh,Jurkat tox 60K,E coli WT exp,H69AR inhibit,HUVEC inhibit
CCc1nc(SCC(=O)Nc2ccc3c(c2)OCCO3)c2oc3ccccc3c2n1,93.7,-4.3,6.0,-9.0,0.9*,19.6*
CCn1c(-c2cc3c(C(F)(F)F)nn(C)c3s2)n[nH]c1=S,.,.,.,-5.0,.,.
COc1ccc2nc(NC(=O)CSC3=NCCS3)sc2c1,94.5,26.8,0.7,7.0,43.3,29.8*
COc1cc(S(=O)(=O)n2nc(C)cc2C)c(OC)cc1Cl,102.7,.,.,-5.0,86.8,106.8
Cc1nn(Cc2ccc(Cl)c(Cl)c2)c(C)c1NC(=O)c1cc(-c2ccc3c(c2)OCO3)on1,76.4,23.1,-6.8,-5.0,1.4*,12.2*
COC(=O)N/N=C/c1ccc([N+](=O)[O-])o1,101.1,.,.,.,78.7,106.1
Cc1ccc(C2=CC(c3cccs3)n3nnnc3N2)cc1 (stereo not drawn),.,.,.,-6.0,.,.
CCOC(=O)c1c(N)sc2c(OC)c(Br)ccc12,96.4,100.0*,3.8,4.0,78.1,26.6*
CCc1cc2c(=O)n(-c3ccccc3)c(=S)[nH]c2s1,99.7,.,.,-10.0,78.6,88.5
COc1ccccc1N1CCN(C(c2ccc(Cl)cc2)c2nnnn2C(C)(C)C)CC1 (stereo not drawn),89.2,66.0*,-2.9,-19.0,98.9,101.2
COc1ccc2nc(SCC(=O)c3ccco3)[nH]c2c1,104.6,.,.,8.0,96.1,100.6
Brc1ccc(CSc2nnc(-c3cnccn3)n2Cc2ccco2)cc1,94.8,64.2*,5.1,-6.0,56.4,79.1
O=C(NC1CCCC1)c1sc(=S)n2c1[nH]c(=O)c1ccccc12,96.3,100.0*,5.7,1.0,22.4*,63.9
O=S(=O)(NCc1ccc2c(c1)OCO2)c1ccc2oc3ccccc3c2c1,98.4,.,.,.,87.3,85.3
O=C1CSC(c2c(F)cccc2Cl)N1c1cccc(F)c1 (stereo not drawn),95.9,.,.,12.0,105.2,101.5
CCOc1ccccc1N1CCN(c2nc(N)c(C#N)c(CC#N)c2C#N)CC1,94.6,9.6,.,-3.0,20.1*,87.1
N#Cc1c(C(F)(F)F)cc(-c2ccccc2Cl)[nH]c1=O,.,.,.,-1.0,.,.
O/N=C(\c1ccc(Cl)cc1)c1cc2ccccc2o1,86.1,97.5*,10.9,-3.0,1.9*,42.7
COc1ccc(-c2c(C)nn(-c3ccccc3)c2N)cc1OC,100.1,.,.,.,92.4,92.8
CC(C)Oc1ccccc1C1CC(=O)Nc2cc3c(cc21)OCO3 (stereo not drawn),62.3,10.2,97.3*,3.0,19.9*,45.4
O=C(NNS(=O)(=O)c1ccc([N+](=O)[O-])cc1)c1cnn(-c2ccccc2)c1-n1cccc1,.,.,.,9.0,.,.
COc1cc2c(cc1NC(=S)Nc1cccc(C(F)(F)F)c1)oc1ccccc12,98.6,.,.,7.0,30.2*,45.5
COc1ccc(C(=O)N2CCCCC2)cc1S(=O)(=O)Nc1ccccc1,100.3,-5.5,-2.0,6.0,92.4,93.2
c1ccc2c(-c3ccncc3)c[nH]c2c1,105.6,0.0,-2.6,18.0,84.9,81.7
CCc1ccc2[nH]c3nc(SCC(=O)NNC(=O)c4ccc(C(C)(C)C)cc4)nnc3c2c1,.,.,.,-4.0,.,.
SMILES,Lung fibro prol,tolC growth inh,Jurkat tox 60K,E coli WT exp,H69AR inhibit,HUVEC inhibit
CCOC(=O)CSc1nc2cc(OCC)ccc2cc1C#N,102.2,1.8,-4.7,-4.0,31.1*,62.8
COC(=O)CSc1nc2cc(OC)ccc2cc1C#N,88.9,19.9,-0.1,-3.0,74.5,71.5
O=C(NCc1ccco1)c1ccc(Cn2c(=O)c3sccc3n(Cc3cccc(F)c3)c2=O)cc1,98.5,.,.,-18.0,52.0,90.0
COc1cc2c(cc1OC)C(c1ccc(-c3ccc(Cl)cc3Cl)o1)=NCC2,.,.,.,-25.0,.,.
C=CCOC(=O)C1=C(C)Nc2nc3ccccc3n2C1c1ccncc1 (stereo not drawn),94.2,5.4,5.5,-3.0,48.3,120.1
CCN(CC)c1nc(C#N)cc(-c2ccc(OC)cc2)n1,80.3,47.7,41.0*,3.0,31.9*,68.1
Nn1c(SCC(=O)Nc2cccc(F)c2)nnc1C1CCCCC1,.,-9.5,-1.5,-9.0,97.2,107.4
COc1cccc(C(=O)N/N=C/c2cn[nH]c2-c2ccc(OC)cc2OC)c1,.,.,.,2.0,.,.
Cc1nc(SCC(=O)c2c(C)[nH]c3ccccc23)c2c(=O)n(C)c(=O)n(CC(C)C)c2n1,96.0,-8.0,.,.,39.5*,82.7
Cc1ccc(C)c(N2CCN(C(=O)c3ccc(Cn4c(=O)[nH]c5ccccc5c4=O)cc3)CC2)c1,93.2,24.9,-3.1,-10.0,7.5*,37.4
O=C(Nc1ccc2c(c1)CCC2)C1COc2ccccc2O1 (stereo not drawn),98.1,100.0*,-2.6,3.0,114.3,91.8
COc1ccc(CCN2C(=O)CC(C(N)=O)SC2=Nc2ccccc2)cc1OC (stereo not drawn),103.0,-2.6,-1.3,-2.0,78.4,100.9
C=CCn1c(CCNC(=O)c2ccccc2F)nnc1SCC(=O)Nc1nc2ccccc2s1,104.8,.,.,-2.0,90.4,93.5
Cc1ccc(-c2cc(-c3ccccc3Cl)[nH]n2)c(O)c1,66.2,17.0,3.0,13.0,1.9*,36.2
O=C(CCCc1nc2ccccc2s1)Nc1nccs1,94.7,0.8,-5.5,-11.0,89.3,67.4
CCOc1ccc2cc(C#N)c(SCC(=O)N3CCC(C)CC3)nc2c1,78.9,14.1,-4.2,-14.0,23.3*,47.5
COc1ccc2c(c1)CCc1c(C(=O)Nc3ccn(Cc4ccc(C)cc4)n3)noc1-2,93.3,-11.4,4.6,-9.0,10.4*,37.7
CCOc1ccccc1NC(=O)CCN1CCN(S(=O)(=O)c2ccc(Br)cc2)CC1,98.1,0.7,-0.1,1.0,82.9,91.6
CCN(CC)CCNc1c2c(c(C#N)c3nc4ccccc4n13)CCCC2,90.3,.,.,-4.0,33.4*,90.8
COc1ccccc1CNC(=O)c1cc2c(=O)n(C)c3ccccc3c2n1C,90.8,-2.7,1.9,.,25.8*,51.1
CSc1nc(NC(C)=O)nc(C)c1Br,104.3,.,.,.,97.2,94.7
O=C(c1ccc(Cn2c(=O)[nH]c3ccccc3c2=O)cc1)N1CCN(c2ccc(Cl)cc2)CC1,110.9,25.2,3.8,-9.0,36.5*,67.7
Cc1ccc(NC(=O)C2CCN(S(C)(=O)=O)CC2)cc1,89.4,.,.,3.0,104.1,104.2
CN(C)C(=O)NC(O)C(Cl)Cl (stereo not drawn),99.7,.,.,2.0,77.5,93.5
